Source: PubChem (Broad Institute)
Env fusion inh: blocks HIV Env-driven cell-cell fusion. HeLa-JRFL Env/CEM21 cell fusion, luciferase. inhibition, % at 12.3 µM. AID 651610. 360,000 tested, 1.1% active;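 active means mean replicate inhibition score of at least 50 and every replicate individually at or above 50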;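 further: 0% = plate neutral controls and 100% = maraviroc near 300 nM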
EWS-Fli block: inhibitors of EWS/Fli oncoprotein transcriptional activity; A673 NR0B1-luciferase reporter, viability-normalised; inhibition, % at 12.6 µM; 350,000 tested, 0.67% active; AID 651661;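 active means mean inhibition of at least 50% after viability correction, with every replicate also passing that limit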;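 further: firefly luciferase signal divided by Alamar Blue viability fluorescence both relative to DMSO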
PAX8 inh HTS: PAX8 transcriptional activity inhibition | RMG-I TPO-luciferase reporter, SteadyGlo, 24 h | inhibition, % at 12.6 µM | 360,000 tested, 1.2% active | AID 652154;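 active means mean replicate inhibition at least 60% with every replicate also reaching 60%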;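 further: luciferase light reporting Pax8 driven TPO promoter activity; plate controls were median of neutral control wells for no effect and mitoxantrone controls for full effect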
N-glyco inh: blocks N-linked glycosylation in D54 reporter cells | D54 ERlucT glycosylation luciferase reporter, 24 h; percent of 100 nM tunicamycin response | reporter increase, % at 12.5 µM | 360,000 tested, 0.23% active;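 active means mean luciferase reporter signal, scaled so untreated is 0 and the glycosylation-blocking control 100, at or above a set limit in every replicate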;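 further: luciferase carries N-glycosylation sites so blocking glycosylation raises the light; 0% = median of neutral control wells and 100% = median of 100 nM tunicamycin wells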
AF4-AF9 inh: MLL-AF4/AF9 protein interaction inhibition; P42568; AlphaScreen, biotin-AF4 peptide binding to FLAG-AF9; inhibition, % at 10 µM; 350,000 tested, 0.47% active; AID 651704;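 active means every replicate reaching a set inhibition limit, whatever the replicate mean, cut at about 25% in these data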;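 further: 0% = plate neutral control median and 100% = total signal loss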
Target sequence (P42568 whole entry, looked up): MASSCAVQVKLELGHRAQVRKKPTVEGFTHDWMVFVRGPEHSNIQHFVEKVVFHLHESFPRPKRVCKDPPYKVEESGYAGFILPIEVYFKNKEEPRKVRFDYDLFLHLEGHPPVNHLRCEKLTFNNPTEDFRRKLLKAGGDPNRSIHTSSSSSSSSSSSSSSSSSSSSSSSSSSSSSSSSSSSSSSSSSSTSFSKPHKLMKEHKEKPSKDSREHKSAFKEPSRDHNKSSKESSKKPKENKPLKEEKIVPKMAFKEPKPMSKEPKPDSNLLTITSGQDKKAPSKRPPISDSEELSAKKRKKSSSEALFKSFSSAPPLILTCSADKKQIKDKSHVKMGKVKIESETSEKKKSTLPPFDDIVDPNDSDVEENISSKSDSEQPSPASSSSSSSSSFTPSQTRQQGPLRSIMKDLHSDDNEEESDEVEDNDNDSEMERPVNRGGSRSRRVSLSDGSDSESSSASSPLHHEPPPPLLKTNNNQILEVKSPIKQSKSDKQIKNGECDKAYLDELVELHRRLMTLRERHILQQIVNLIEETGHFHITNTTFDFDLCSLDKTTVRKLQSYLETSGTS
FN deposition inh: fibronectin deposition inhibition | AH1F fibroblasts, Alexa488-fibronectin deposition fluorescence, overnight | inhibition, % at 12.6 µM | 350,000 tested, 0.086% active;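 active means mean inhibition across replicates of 30% or more, regardless of how many single replicates reach that level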;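 further: positive control wells lacked labelled fibronectin entirely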
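Measured by – fluorescence 485/525 nm · System – AH1F fibroblast monolayer, labelled fibronectin deposition · Amount – 10000 cells per well · Buffer or medium – serum-reduced DMEM (2% serum) · Doses – single dose, pinned · Also added – fluorescent fibronectin at 24 nM final · Schedule – 1 h cell attachment, overnight exposure to compound and label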
* = called active by the depositor; x = no result shown; [ ] = remark or other dose. Only some compounds are listed: those with a hit (about 2.5% of all), similar ones and a draw of the others.

SMILES	Env fusion inh	EWS-Fli block	PAX8 inh HTS	N-glyco inh	AF4-AF9 inh	FN deposition inh
Nc1nc(Sc2c([N+](=O)[O-])cc(C(F)(F)F)cc2[N+](=O)[O-])n[nH]1	12	55*	21	10	-1	9
CS(=O)(=O)N1CC(=O)N2[C@H](CO)[C@H](c3ccc(C#CCC4CCCC4)cc3)[C@H]2C1	x	-8	76*	x	0	-8
O=C(C[C@H]1C[C@H]2c3cc(NC(=O)c4ccc5c(c4)OCO5)ccc3O[C@H]2[C@@H](CO)O1)NCCc1ccccc1	-15[16.7 µM]	-3	-5	x	-12	x
Cc1ccc2[nH]c(C)c(/C=C/c3cc[n+](C)cc3)c2c1	60*	50	78*	-10	7	-254
c1ccc2c(c1)OCC(c1csc3ncnc(N4CCOCC4)c13)O2 (stereo not drawn)	70*	x	x	-9	x	-3
CCCC(=O)Nc1ccc2c(c1)OC[C@H](C)N(Cc1nccs1)C[C@H](C)[C@@H](OC)CN(C)C2=O	x	4	-2	x	-3	2
Cc1ccc(N(C)S(=O)(=O)c2ccc(-c3cc(C)no3)s2)cc1	33	54*	26	18	-1	9
CCCNC(=O)Nc1ccc2c(c1)C(=O)N(C)C[C@H](OC)[C@@H](C)CN(S(C)(=O)=O)[C@@H](C)CO2	x	-20	x	x	-23	-9
C[C@H]1CN([C@@H](C)CO)C(=O)c2c(c3ccccc3n2C)-c2ccccc2CO[C@H]1CN(C)Cc1cccc(F)c1	67*	3	6	-1	2	-2
C[C@@H]1CN([C@H](C)CO)C(=O)c2cc(NS(C)(=O)=O)ccc2O[C@@H](C)CCCCO[C@@H]1CN(C)S(=O)(=O)c1ccccc1	9[16.7 µM]	1	-7	x	0	x
CCC(=O)N1C[C@H](C)[C@H](OC)CN(C)C(=O)c2cc(NC(=O)Nc3cccc(F)c3)ccc2OC[C@H]1C	4[16.7 µM]	-3	0	x	4	-1
Cc1noc(C)c1NC(=O)Nc1ccc2c(c1)C(=O)N([C@H](C)CO)C[C@H](C)[C@@H](CN(C)C(=O)Nc1ccc(F)cc1)O2	13[16.7 µM]	-7	-16	x	7	3
CCOC(=O)/C(=C/c1c(C)n(C)c2ccc([N+](=O)[O-])cc12)C(C)=O	-96	7	-7	44*	-1	-10
COc1ccc(CCNc2c3ccccc3nc3ccccc23)cc1OC	26	28	-66	84*	8	1
C[C@H](NC(=O)C[C@H]1CC[C@H](NS(=O)(=O)c2cccc(F)c2)[C@H](CO)O1)c1ccccc1	x	x	x	x	-3	4
Cc1ccc(Cn2c(SCC(=O)NCc3ccco3)nc3ccsc3c2=O)cc1	71*	x	x	1	x	-5
CC12CN3CC(C)(CN(C1)C3c1ccc3c(c1)OCO3)C2=O (stereo not drawn)	x	2	x	1	0	x
O=C(Nc1ccc(F)cc1)N1CCCCN2[C@H](CO)[C@H](c3ccc(-c4ccccc4F)cc3)[C@H]2C1	x	3	64*	x	11	x
C[C@H](CO)N1C[C@H](C)[C@H](CN(C)Cc2cccc(C(F)(F)F)c2)Oc2ncc(-c3cc4ccccc4o3)cc2C1=O	-4[16.7 µM]	16	x	x	5	x
CC(C)NC(=O)Nc1ccc2c(c1)C(=O)N([C@H](C)CO)C[C@H](C)[C@H](CN(C)C(=O)c1ccccc1)OCCCC[C@H](C)O2	-13[16.7 µM]	-3	-7	x	-2	x
COCCNC(=O)C1(C)CCCN(C(=O)c2ccc3c(c2)CCO3)C1 (stereo not drawn)	59*	-4	-5	1	1	-2
O=C(Nc1nc2cc3c(cc2s1)OCO3)c1ccco1	-188	64*	33	-18	-12	2
C[C@@H]1CN([C@H](C)CO)C(=O)c2cccc(NS(C)(=O)=O)c2O[C@@H]1CN(C)S(=O)(=O)c1cn(C)cn1	7[16.7 µM]	-4	x	x	0	-3
C[C@H]1CN([C@@H](C)CO)C(=O)Cc2cc(NC(=O)Nc3ccc4c(c3)OCO4)ccc2O[C@@H]1CN(C)CC1CCCCC1	13[16.7 µM]	2	101*	x	10	x
CCCC(=O)N(Cc1cc(=O)[nH]c2ccccc12)c1ccc(C)cc1C	0	0	24	0	1	-3
SMILES	Env fusion inh	EWS-Fli block	PAX8 inh HTS	N-glyco inh	AF4-AF9 inh	FN deposition inh
C[C@@H]1CN([C@H](C)CO)C(=O)c2c(c3ccccc3n2C)-c2ccccc2CO[C@@H]1CN(C)C(=O)c1cc(Cl)cc(Cl)c1	x	6	51	x	3	-6
CO[C@H]1CN(C)C(=O)c2cc(NC(=O)c3cccc(F)c3)ccc2OC[C@@H](C)N(CC2CC2)C[C@H]1C	x	5	3	x	-12	8
CN1c2ccccc2C(C)(C)C12C=Nc1c(cc(N3CCOCC3)c3ccccc13)O2 (stereo not drawn)	38	x	72*	0	x	1
C[C@H](CO)N1C[C@H](C)[C@@H](CN(C)Cc2ccc(C(=O)O)cc2)Oc2ncc(C3=CCCCC3)cc2C1=O	-3[16.7 µM]	-6	-25	x	-3	0
CCC12CN(S(=O)(=O)c3ccc(C)cc3)CC(CC)(CN(S(=O)(=O)c3ccc(C)cc3)C1)C2=O	109*	x	x	-1	x	x
Cc1cccc(-c2ccc([C@H]3[C@H](CO)N4CCCCN(S(=O)(=O)c5ccccc5C)C[C@@H]34)cc2)c1	x	24	86*	x	2	x
CCN1CCN(C(=O)c2cc3c(=O)n(C)c4ccccc4c3n2C)CC1	-47	-14	7	-1	-1	-8
O=C(NCc1ccncn1)[C@@H]1[C@@H](CO)[C@@H]2Cn3c(ccc(-c4ccccc4)c3=O)[C@@H]2N1CC1CC1	x	0	-1	x	-1	x
CC(C)(C)NC(=O)C(c1ccncc1)N(Cc1cccs1)C(=O)c1csnn1 (stereo not drawn)	7	17	6	0	-12	7
CCC(CC)Nc1ccc(C(CC(N)=O)NC(=O)Cc2ccc(Br)cc2)cc1[N+](=O)[O-] (stereo not drawn)	20	11	31	50*	0	-3
Cc1noc(C)c1S(=O)(=O)Nc1ccc2c(c1)C(=O)N([C@@H](C)CO)C[C@@H](C)[C@H](CN(C)C(=O)Nc1ccc(F)cc1)OCCCC[C@H](C)O2	-22[16.7 µM]	-10	-11	x	-3	5
O=C(c1ccc([N+](=O)[O-])cc1)N1CCc2ccccc21	1	-5	-28	-1	47*	-2
O=C(Nc1ccc(Cl)cc1)c1cc2c(cc1O)[nH]c1ccccc12	62*	15	-6	-7	-3	16
CN(C(=O)c1ccc(NC(=O)Cc2ccc(NC(=O)C3CCCN(C(=O)CCc4ccccc4)C3)cc2)cc1)C1CC1 (stereo not drawn)	56*	16	12	2	-3	-6
C[C@@H]1CCCCO[C@H](CN(C)Cc2ccc3c(c2)OCO3)[C@@H](C)CN([C@@H](C)CO)C(=O)c2cc(NC(=O)Nc3cccc4ccccc34)ccc2O1	-5[16.7 µM]	64*	39	x	x	x
O=C(O)c1ccccc1OC(C(=O)Nc1cc(Cl)cc(Cl)c1)c1ccccc1 (stereo not drawn)	-1	32	13	29*	0	2
C[C@H]1CN([C@@H](C)CO)C(=O)Cc2cc(NC(=O)Nc3ccc4c(c3)OCO4)ccc2O[C@H]1CN(C)CC1CCCCC1	-2[16.7 µM]	-5	-9	x	17	x
CC1=CC(C)(C)N(S(=O)(=O)c2ccc(F)cc2)c2ccc(C)cc21	45	x	x	8	x	-6
C[C@@H]1CCCCO[C@@H](CN(C)Cc2ccc3c(c2)OCO3)[C@@H](C)CN([C@H](C)CO)C(=O)c2cc(NC(=O)c3ccncc3)ccc2O1	-16[16.7 µM]	-1	-4	x	x	-4
